The record followed here is ChEMBL document CHEMBL3608234, “Synthesis and antiviral evaluation of a novel series of homoserine-based inhibitors of the hepatitis C virus NS3/4A serine protease” (Bioorg Med Chem Lett, 2015).

Data set [1] can be described thus: Cytotoxicity against human GS4.1 cells assessed as induction of cell death. It counts as cell-based. In a few lines:
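GS4.1 cells (Huh-7 with Con1 subgenomic replicon); CC50 taken as concentration giving 50% cell death, from death versus concentration data relative to blank control.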

The nature of data set [2]: Inhibition of full length HCV 1b Con1 NS3/4A protease using HiLyte Fluor 610 peptide substrate by biochemical FRET assay. On the set-up: species or system Hepatitis C virus (isolate Con1). The method in brief: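 Fluorescence (FRET) protease assay on full-length genotype 1b Con1 HCV NS3/4A with HiLyte Fluor 610 peptide substrate; IC50 from percent inhibition versus concentration by four-parameter sigmoidal non-linear regression.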

Another data set has as its system Hepatitis C virus. Briefly: Antiviral activity against HCV Con1 infected in human GS4.1 cells containing HCV Con1 subgenomic replicon assessed as reduction in NS5A protein expression by ELISA method. It counts as functional, cell-based, Hepacivirus hominis. The following applies: genotype 1b Con1. The method in brief: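 Huh-7 cells carrying HCV Con1 subgenomic replicon (GS4.1); replication followed as NS5A protein expression by ELISA; EC50 from 50% inhibition versus concentration data fitted by four-parameter sigmoidal non-linear regression.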
(In general: Replicon systems follow genome replication, usually without infectious particles.)

Data set [3] in a line: Intrinsic clearance in rat liver microsomes incubated for 2 hrs. It counts as ADME. The following applies: read-out: CLH. (In general: Liver microsomes are a subcellular fraction often used to study metabolism.)
Data set [4] in a line: Clearance in rat liver S9 fraction incubated for 2 hrs. It counts as ADME, subcellular. To be noted: read-out: CLH. The method in brief: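 Rat liver S9 fraction incubation for 2 h; mean clearance from n = 2.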
Data set [5] can be described thus: Intrinsic clearance in Cynomologus monkey liver microsomes incubated for 2 hrs. It counts as ADME, Macaca fascicularis. To be noted: cynomolgus monkey, read-out: CLH.
A short description of data set [6]: Intrinsic clearance in human liver microsomes incubated for 2 hrs. It counts as ADME. The following applies: read-out: CLH.
Data set [7] in a line: Intrinsic clearance in dog liver microsomes incubated for 2 hrs. It counts as ADME, Canis lupus familiaris. The following applies: read-out: CLH.
A further data set concerns Hepatocyte. The experiment in a line: Clearance in rat cryopreserved hepatocytes incubated for 2 hrs. It counts as ADME, cell-based.

A value given as a limit tells only on which side of the number the result lay.

With `COc1ccc2c(OCC[C@@H]3NC(=O)N(C)CCCC/C=C\[C@@H]4C[C@@]4(C(=O)NS(=O)(=O)C4CC4)NC3=O)cc(-c3ccccc3)nc2c1`, the cytotoxic concentration (CC50) in [1] was > 30 µM. The same molecule came in with an IC50 in data set [2] of 0.0198 µM. For the same molecule, the concentration giving a half-maximal response (EC50) in the data set on Hepatitis C virus is 8.2 µM.
For `COc1ccc2c(OCC[C@@H]3NC(=O)N(C)CCCCC/C=C\[C@@H]4C[C@@]4(C(=O)NS(=O)(=O)C4CC4)NC3=O)cc(-c3ccccc3)nc2c1`, in that order: 53 µM, 0.041 µM and 14.6 µM.
As for `COc1ccc2c(OCC[C@@H]3NC(=O)N(C)CCCC/C=C\[C@@H]4C[C@@]4(C(=O)NS(=O)(=O)C4(C)CC4)NC3=O)cc(-c3csc(NC(C)C)n3)nc2c1`, in data set [1], the CC50 was 37.4 µM. In [2], this molecule returned a concentration for half-maximal inhibition (IC50) of 0.0012 µM. The half-maximal effective concentration (EC50) in the data set with Hepatitis C virus was 1.04 µM.
`COc1ccc2c(OCC[C@@H]3NC(=O)N(C)CCCC/C=C\[C@@H]4C[C@@]4(C(=O)NS(=O)(=O)C4(C)CC4)NC3=O)cc(-c3nc(C(C)C)cs3)nc2c1`: in data set [3], the microsomal CLint came out at 155 µL/min/mg. Also, in data set [1], the 50% cytotoxic concentration (CC50) stood at 6.5 µM. Besides, half-maximal inhibition in [2] (IC50) was put at 0.0009 µM. Besides, the EC50 in the data set on Hepatitis C virus was 0.044 µM.
For `COc1ccc2c(OCC[C@@H]3NC(=O)N(C)CCCC/C=C\[C@@H]4C[C@@]4(C(=O)NS(=O)(=O)C4CC4)NC3=O)cc(-c3nc(C(C)C)cs3)nc2c1F`, the CC50 in data set [1] is > 75 µM. Also, the IC50 in data set [2] was 0.0096 µM. Also, the concentration giving a half-maximal response (EC50) in the data set on Hepatitis C virus came out at 1.49 µM.
For `COc1ccc2c(OCC[C@@H]3NC(=O)N(C)CCCC/C=C\[C@@H]4C[C@@]4(C(=O)NS(=O)(=O)C4(C)CC4)NC3=O)cc(-c3nc(C(C)C)cs3)nc2c1F`, in that order: 57.1 µM, 0.008 µM and 0.555 µM.
On to `COc1ccc2c(OCC[C@@H]3NC(=O)N(C)CCCC/C=C\[C@@H]4C[C@@]4(C(=O)NS(=O)(=O)C4CC4)NC3=O)cc(-c3nc(C(C)C)cs3)nc2c1Cl`, for which the microsomal CLint in data set [3] was found to be 36.6 µL/min/mg; in data set [4] it was 8.9 µL/min/mg; in data set [5], 124 µL/min/mg; in data set [6], 263 µL/min/mg; in [7], 25 µL/min/mg. Also, the CC50 in data set [1] came out at 40.4 µM. For the same molecule, the CLH in the data set with Hepatocyte came to 19.1 µL/min/mg. The molecule also gave an IC50 in data set [2] of 0.0017 µM. Further, the EC50 in the data set with Hepatitis C virus turned out to be 0.0765 µM.
For the molecule `COc1ccc2c(OCC[C@@H]3NC(=O)N(C)CCCC/C=C\[C@@H]4C[C@@]4(C(=O)NS(=O)(=O)C4(C)CC4)NC3=O)cc(-c3nc(C(C)C)cs3)nc2c1Br`, in [3], the microsomal CLint came out at 16.5 µL/min/mg. Besides, the CC50 in data set [1] came out at 28.3 µM. The molecule also displayed an IC50 in data set [2] of 0.0006 µM. Besides, the 50% effective concentration (EC50) in the data set with Hepatitis C virus is 0.0205 µM.
For `COc1ccc2c(OCC[C@@H]3NC(=O)N(C)CCCC/C=C\[C@@H]4C[C@@]4(C(=O)NS(=O)(=O)C4(C)CC4)NC3=O)cc(-c3nc(C(C)C)cs3)nc2c1C`, in that order: 9.3 µL/min/mg, 31.9 µM, 0.0023 µM and 0.085 µM.
For `COc1ccc2c(OCC[C@@H]3NC(=O)N(C)CCCC/C=C\[C@@H]4C[C@@]4(C(=O)NS(=O)(=O)C4(C)CC4)NC3=O)cc(-n3ccc(C(C)C)n3)nc2c1C`, in that order: 21 µL/min/mg, 25.6 µM, 0.002 µM and 0.05 µM.
Regarding `COc1ccc2c(OCC[C@@H]3NC(=O)N(C)CCCC/C=C\[C@@H]4C[C@@]4(C(=O)NS(=O)(=O)C4(C)CC4)NC3=O)cc(-n3ccc(C(C)C)n3)nc2c1Cl`, the CC50 in [1] stood at 31 µM. In addition, the IC50 in data set [2] is 0.0011 µM. The EC50 in the data set with Hepatitis C virus was determined as 0.0434 µM.
For `CCn1cc(-c2cc(OCC[C@@H]3NC(=O)N(C)CCCC/C=C\[C@@H]4C[C@@]4(C(=O)NS(=O)(=O)C4(C)CC4)NC3=O)c3ccc(OC)c(C)c3n2)cn1`, in that order: 36.7 µM, 0.003 µM and 0.485 µM.
For `CCCn1cc(-c2cc(OCC[C@@H]3NC(=O)N(C)CCCC/C=C\[C@@H]4C[C@@]4(C(=O)NS(=O)(=O)C4(C)CC4)NC3=O)c3ccc(OC)c(C)c3n2)cn1`, in that order: 62.3 µM, 0.0014 µM and 0.145 µM.
For `COc1ccc2c(OCC[C@@H]3NC(=O)N(C)CCCC/C=C\[C@@H]4C[C@@]4(C(=O)NS(=O)(=O)C4(C)CC4)NC3=O)cc(-c3cc(C(F)(F)F)nn3C)nc2c1C`, in that order: 34.5 µM, 0.001 µM and 0.44 µM.
`COc1ccc2c(OCC[C@@H]3NC(=O)N(C)CCCC/C=C\[C@@H]4C[C@@]4(C(=O)NS(=O)(=O)C4(C)CC4)NC3=O)cc(-n3ccc(C(F)(F)F)n3)nc2c1C`: in data set [3], the microsomal CLint stood at 14.4 µL/min/mg. For the same molecule, the CC50 in [1] stood at 45.8 µM. The IC50 in data set [2] was found to be 0.0018 µM. The concentration giving a half-maximal response (EC50) with Hepatitis C virus was 0.035 µM.
On to `COc1ccc2c(OCC[C@@H]3NC(=O)N(C)CCCC/C=C\[C@@H]4C[C@@]4(C(=O)NS(=O)(=O)C4(C)CC4)NC3=O)cc(-n3ccc(C(F)(F)F)n3)nc2c1Cl`, for which the CC50 in [1] stood at 48.8 µM. In addition, the IC50 in [2] is 0.0011 µM. Further, the 50% effective concentration (EC50) with Hepatitis C virus came to 0.0153 µM.
For `COc1ccc2c(OCC[C@@H]3NC(=O)N(C)CCCC/C=C\[C@@H]4C[C@@]4(C(=O)NS(=O)(=O)C4(F)CC4)NC3=O)cc(-c3nc(C(C)C)cs3)nc2c1Cl`, in that order: 51.4 µM, 0.0027 µM and 0.15 µM.
For `CCC1(S(=O)(=O)NC(=O)[C@@]23C[C@H]2/C=C\CCCCN(C)C(=O)N[C@@H](CCOc2cc(-c4nc(C(C)C)cs4)nc4c(Cl)c(OC)ccc24)C(=O)N3)CC1`, in that order: 49.3 µM, 0.0033 µM and 0.089 µM.
Turning to `COc1ccc2c(OCC[C@@H]3NC(=O)N(C)CCCC/C=C\[C@@H]4C[C@@]4(C(=O)NS(=O)(=O)C4(C#N)CC4)NC3=O)cc(-c3nc(C(C)C)cs3)nc2c1Cl`, the 50% cytotoxic concentration (CC50) in data set [1] is > 75 µM. The molecule also gave an IC50 in [2] of 0.0144 µM. Further, the concentration for a half-maximal effect (EC50) in the data set on Hepatitis C virus was > 0.75 µM.
For `C#CC1(S(=O)(=O)NC(=O)[C@@]23C[C@H]2/C=C\CCCCN(C)C(=O)N[C@@H](CCOc2cc(-c4nc(C(C)C)cs4)nc4c(Cl)c(OC)ccc24)C(=O)N3)CC1`, in [1], the cytotoxic concentration (CC50) was 26.3 µM. This molecule also returned a half-maximal inhibitory concentration (IC50) in [2] of 0.0007 µM. Also, the concentration giving a half-maximal response (EC50) with Hepatitis C virus amounted to 0.0289 µM.
For `COc1ccc2c(OCC[C@@H]3NC(=O)N(C)CCCC/C=C\[C@@H]4C[C@@]4(C(=O)NS(=O)(=O)N(C)C)NC3=O)cc(-c3nc(C(C)C)cs3)nc2c1Cl`, in that order: 47.8 µM, 0.0021 µM and 0.0845 µM.
For `COc1ccc2c(OCC[C@@H]3NC(=O)N(C)CCCC/C=C\[C@@H]4C[C@@]4(C(=O)NS(=O)(=O)N4CCC(F)(F)C4)NC3=O)cc(-c3nc(C(C)C)cs3)nc2c1Cl`, in that order: 37.6 µM, 0.165 µM and > 0.75 µM.
For `COc1ccc2c(OCC[C@@H]3NC(=O)N(C)CCCC/C=C\[C@@H]4C[C@@]4(C(=O)NS(=O)(=O)N4CCOCC4)NC3=O)cc(-c3nc(C(C)C)cs3)nc2c1Cl`, in that order: 26.4 µM, 0.15 µM and > 0.75 µM.
For `COc1ccc2c(OCC[C@@H]3NC(=O)N(C)CCCC/C=C\[C@@H]4C[C@@]4(C(=O)NS(=O)(=O)N4CCC[C@H]4C#N)NC3=O)cc(-c3nc(C(C)C)cs3)nc2c1Cl`, the CC50 in [1] was 28.3 µM. This molecule showed an IC50 in data set [2] of 0.264 µM. The EC50 with Hepatitis C virus was > 0.75 µM.
For `C#C[C@@H]1CCCN1S(=O)(=O)NC(=O)[C@@]12C[C@H]1/C=C\CCCCN(C)C(=O)N[C@@H](CCOc1cc(-c3nc(C(C)C)cs3)nc3c(Cl)c(OC)ccc13)C(=O)N2`, in that order: 21.2 µM, 0.0338 µM and > 0.75 µM.
For `COc1ccc2c(O[C@@H]3C[C@H]4C(=O)N[C@]5(C(=O)O)C[C@H]5/C=C\CCCCC[C@H](NC(=O)OC5CCCC5)C(=O)N4C3)cc(-c3csc(NC(C)C)n3)nc2c1` [CILUPREVIR], in that order: 21 µM, 0.0009 µM and 0.0028 µM.

What is called CC50 is the concentration giving 50% cytotoxicity. As usually defined, the IC50 is the point on the concentration scale where inhibition reaches its midpoint. The EC50 is the concentration that produces a half-maximal response.
